How the values were obtained:
Plasmodium falciparum [1] = assay: Antiprotozoal activity against chloroquine-resistant Plasmodium falciparum W2 assessed as growth inhibition after 72 hrs by SYBR Green dye-based fluorescence assay; assay type: functional, organism-based; conditions: W2, 72 h
Summary of the method: (§1)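 Laboratory strains (D6, TM91C235, W2) in long-term culture, late-ring/early-trophozoite stage, seeded into pre-dosed 384-well plates at 0.3% parasitemia and 2% hematocrit. Twelve two-fold dilutions from DMSO, final 0.5–10000 ng/ml, in duplicate or quadruplicate. Incubated 72 h at 37°C under 5% CO2/5% O2/90% N2. Lysis buffer with SYBR Green I (final 10x) added, then 24 h dark at room temperature. Fluorescence read; IC50/IC90 from sigmoidal variable-slope fit. Chloroquine 2000 ng/ml batch control.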

[2] = Cytotoxicity against human HepG2 cells after 48 hrs by MTT assay; assay type: cell-based; conditions: read-out: TC50
Summary of the method: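 HepG2 cells in supplemented MEM, 9570 cells/well, plated overnight at 37°C. Twelve 1.6-fold dilutions in duplicate, 57–10,000 ng/ml, 48 h. MTT added for 1 h at room temperature in the dark; formazan dissolved in acidified isopropanol; absorbance read. IC50 by sigmoidal variable-slope nonlinear regression; mefloquine served as plate control.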

Trypanosoma brucei = assay: Antiprotozoal activity against Trypanosoma brucei 427 assessed as growth inhibition after 48 hrs by PrestoBlue-based fluorescence assay; assay type: functional, organism-based; conditions: Trypanosoma brucei, 427, 48 h
Summary of the method: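 T. brucei brucei strain 427 at 5 × 10^3 cells/well in HMI-9 with compound; 37°C, 5% CO2, 48 h. PrestoBlue added for a further 4 h; fluorescence read at ex 530 / em 590 nm.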

Plasmodium falciparum [3] = assay: Antiprotozoal activity against chloroquine-resistant Plasmodium falciparum C2B assessed as growth inhibition after 72 hrs by SYBR Green dye-based fluorescence assay; assay type: functional, organism-based
Plasmodium falciparum [4] = assay: Antiprotozoal activity against chloroquine/mefloquine/pyrimethamine-resistant Plasmodium falciparum C235 assessed as growth inhibition after 72 hrs by SYBR Green dye-based fluorescence assay; assay type: functional, organism-based; conditions: C235, 72 h; summary of the method: as §1
Leishmania major [5] = assay: Antiprotozoal activity against intracellular amastigote stage of Leishmania major infected in mouse […] cells assessed as growth inhibition after 96 hrs by luciferase reporter gene assay; assay type: functional, organism-based
Summary of the method: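 RAW 264.7 macrophages (10,000/well, DMEM/10% HIFBS, 24 h at 37°C) infected overnight with luciferase-expressing L. major promastigotes (100,000/well), then washed three times. Twelve two-fold dilutions in duplicate, final 0.5–10,000 ng/ml, 96 h at 37°C, 5% CO2. Luciferin added for 30 min; luminescence read. IC50 by sigmoidal variable-slope nonlinear regression.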

Leishmania major [6] = assay: Antiprotozoal activity against promastigote stage of Leishmania major assessed as growth inhibition after 44 hrs by AlamarBlue staining-based fluorescence assay; assay type: functional, organism-based
Plasmodium falciparum [7] = assay: Antiprotozoal activity against Plasmodium falciparum D6 assessed as growth inhibition after 72 hrs by SYBR Green dye-based fluorescence assay; assay type: functional, organism-based; conditions: D6, 72 h; summary of the method: as §1
[8] = Selectivity ratio of TC50 for human HepG2 cells to EC50 for Plasmodium falciparum D6; assay type: ADME, cell-based

| Structure (SMILES) | EC50 (Plasmodium falciparum [1]) | CC50 at 48 h [2] | EC50 (Trypanosoma brucei) | EC50 (Plasmodium falciparum [3]) | EC50 (Plasmodium falciparum [4]) | EC50 (Leishmania major [5]) | EC50 (Leishmania major [6]) | EC50 (Plasmodium falciparum [7]) | selectivity ratio [8] |
| --- | --- | --- | --- | --- | --- | --- | --- | --- | --- |
| CC(=O)N1C(=O)/C(=C(\Nc2ccc(CN3CCCCC3)cc2)c2ccccc2)c2cc([N+](=O)[O-])ccc21 | 307 nM | > 6000 nM | 130 nM | 249 nM | 271 nM | 2040 nM | 1080 nM | 275 nM | – |
| CC(=O)N1C(=O)/C(=C(\Nc2ccc(CN3CCCCC3)cc2)c2ccccc2)c2cc(N)ccc21 | 241 nM | 1810 nM | 3250 nM | 210 nM | 243 nM | > 4000 nM | > 4000 nM | 218 nM | – |
| Nc1ccc2c(c1)/C(=C(/Nc1ccc(CN3CCCCC3)cc1)c1ccccc1)C(=O)N2 | 228 nM | > 6000 nM | 1160 nM | 175 nM | 176 nM | > 4000 nM | 790 nM | 199 nM | – |
| CS(=O)(=O)Nc1ccc2c(c1)/C(=C(/Nc1ccc(CN3CCCCC3)cc1)c1ccccc1)C(=O)N2 | 86 nM | 200 nM | 20 nM | – | 58 nM | > 4000 nM | 390 nM | 52 nM | – |
| O=C1Nc2ccc(NS(=O)(=O)c3ccccc3)cc2/C1=C(/Nc1ccc(CN2CCCCC2)cc1)c1ccccc1 | 144 nM | 3290 nM | 10 nM | 82 nM | 120 nM | 1910 nM | 850 nM | 107 nM | – |
| CC(=O)Nc1ccc2c(c1)/C(=C(/Nc1ccc(CN3CCCCC3)cc1)c1ccccc1)C(=O)N2 | 88 nM | > 6000 nM | 150 nM | 56 nM | 74 nM | > 4000 nM | 1520 nM | 68 nM | – |
| CCS(=O)(=O)Nc1ccc2c(c1)/C(=C/Nc1ccc(CN3CCCCC3)cc1)C(=O)N2 | 273 nM | 5000 nM | 1320 nM | 173 nM | 242 nM | > 4000 nM | 2770 nM | 241 nM | – |
| CCS(=O)(=O)Nc1ccc2c(c1)/C(=C(\C)Nc1ccc(CN3CCCCC3)cc1)C(=O)N2 | 1260 nM | > 6000 nM | 3360 nM | 1060 nM | 1190 nM | > 4000 nM | > 4000 nM | 1360 nM | – |
| CC/C(Nc1ccc(CN2CCCCC2)cc1)=C1/C(=O)Nc2ccc(NS(=O)(=O)CC)cc21 | 347 nM | > 6000 nM | 1790 nM | 143 nM | 255 nM | > 4000 nM | 2800 nM | 233 nM | – |
| CCCC/C(Nc1ccc(CN2CCCCC2)cc1)=C1/C(=O)Nc2ccc(NS(=O)(=O)CC)cc21 | 217 nM | > 6000 nM | 1670 nM | 148 nM | 170 nM | > 4000 nM | 2600 nM | 167 nM | – |
| CCS(=O)(=O)Nc1ccc2c(c1)/C(=C(/NC1CCN(C)CC1)c1ccccc1)C(=O)N2 | > 15000 nM | > 10000 nM | > 50000 nM | > 15000 nM | > 15000 nM | > 4000 nM | > 4000 nM | > 15000 nM | – |
| CCS(=O)(=O)Nc1ccc2c(c1)/C(=C(/Nc1ccccc1)c1ccccc1)C(=O)N2 | 143 nM | 4700 nM | 1440 nM | 117 nM | 118 nM | > 4000 nM | > 4000 nM | 109 nM | 50 |
| CCS(=O)(=O)Nc1ccc2c(c1)/C(=C(/Nc1ccc(C)cc1)c1ccccc1)C(=O)N2 | 2490 nM | 3100 nM | 370 nM | 1570 nM | 1640 nM | > 4000 nM | 2600 nM | 1610 nM | – |
| CCS(=O)(=O)Nc1ccc2c(c1)/C(=C(/Nc1ccc(CN3CCOCC3)cc1)c1ccccc1)C(=O)N2 | 77 nM | 1310 nM | 100 nM | – | 31 nM | 1680 nM | 940 nM | 54 nM | – |
| CCS(=O)(=O)Nc1ccc2c(c1)/C(=C(/Nc1ccc(N3CCCCC3)cc1)c1ccccc1)C(=O)N2 | 832 nM | > 6000 nM | 1530 nM | 735 nM | 647 nM | > 4000 nM | 620 nM | 595 nM | – |
| O=C1Nc2ccccc2/C1=C(/Nc1ccc(CN2CCCCC2)cc1)c1ccccc1 | 273 nM | > 6000 nM | 70 nM | 160 nM | 227 nM | > 4000 nM | 770 nM | 230 nM | – |
| CO[C@@H](C(=O)N1Cc2n[nH]c(NC(=O)c3ccc(N4CCN(C)CC4)cc3)c2C1)c1ccccc1 [DANUSERTIB] | – | 4000 nM | – | – | – | – | > 21000 nM | 857 nM | – |
| CCS(=O)(=O)Nc1ccc2c(c1)/C(=C(/Nc1ccc(CN3CCCCC3)cc1)c1ccccc1)C(=O)N2 [HESPERADIN] | 21 nM | < 200 nM | 60 nM | 14 nM | 10 nM | 2370 nM | 120 nM | 10 nM | – |
| Cc1cc(Nc2cc(N3CCN(C)CC3)nc(Sc3ccc(NC(=O)C4CC4)cc3)n2)n[nH]1 [TOZASERTIB] | – | 3300 nM | 10000 nM | – | – | – | > 21000 nM | 838 nM | – |

Reference: ChEMBL document CHEMBL3132763, “Repurposing human Aurora kinase inhibitors as leads for anti-protozoan drug discovery” (Medchemcomm, 2014)
